Experimental findings from ChEMBL document CHEMBL4513216, “Probing the Open Global Health Chemical Diversity Library for Multistage-Active Starting Points for Next-Generation Antimalarials” (ACS Infect Dis, 2020) are described below.

Structures are written as SMILES.

The nature of the data set: Toxicity liver stage against HepG2, at 10uM. The data set is classed as cell-based. The note with it: human, HepG2-A16-CD81EGFP cells; read-out: INHIBITION
Also on record: test concentration 10 uM, cell line HepG2-A16-CD81EGFP. The method in brief:
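Uninfected HepG2-A16-CD81EGFP cells, 3 × 10^3 per well, 1536-well, plated on prespotted compound at 10 μM final, parasite-free screening media added to match infected plates; puromycin 10 μM positive, DMSO 0.5% negative; run in parallel with 48 h PbLuc assay at 37 °C, 5% CO2; viability by CellTiter-Glo luminescence, normalized to controls.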
On to `CN(C(=O)c1cccc(C#N)c1)c1nnc(C2CCOC2)s1` (configuration not stated), for which the cytotoxicity at 10 µM came out at 5.96%. The same measure for `Cn1c2ccc(F)cc2c2ncn(CCCN(CCO)CCO)c(=O)c21`: 11.2%. As to `COCC(O)CN1CCC(=O)N(Cc2ccco2)Cc2ccccc21` (configuration not stated), the cytotoxicity at 10 µM was -5.62%. The figure for `CN1CC(C)(C)CN(C(=O)CCc2ccccc2)CC1=O` is -0.191%; for `COCCN(Cc1cc(O)nc2ccccc12)C(=O)NC(C)C` it is 7.66%. Consider `CCN1CC2(CC1=O)CN(C(=O)NC)CCN(S(C)(=O)=O)C2` (configuration not stated), for which the cytotoxicity at 10 µM is -6.29%. For `Cc1nc(C)c2c(n1)CCN(C(=O)CN(C)C)CC2`, the cytotoxicity at 10 µM is -4.51%. On to `CNC(=O)C1CCN(c2nc3nc[nH]c(=O)c3s2)CC1`, for which the cytotoxicity at 10 µM is -13.5%.

In the case of `COc1ccc(C2SCC(=O)N2c2ncc(C)s2)cc1` (configuration not stated), the cytotoxicity at 10 µM was found to be 8.45%. The same measure for `CC(C)CN1C(=O)c2ccc(C(=O)NCCc3c[nH]cn3)cc2C1=O`: 9.66%. As for `CN(C)C(=O)COC[C@]12COC[C@H]1CN(Cc1ccoc1)C2`, the cytotoxicity at 10 µM was -1.56%. Turning to `Cn1ncc2c1CCCN(C(=O)C1CC1)C2`, the cytotoxicity at 10 µM is -8.27%. Regarding `CNC(=O)C1(CCCc2cnccn2)CCN1Cc1ccc(C)cc1` (configuration not stated), the cytotoxicity at 10 µM was found to be 0.615%.

For `Cc1nc(C)n(CCC(=O)N2CCc3ncc(Cl)cc3C2)n1`, the cytotoxicity at 10 µM worked out at 2.67%.

Take `CS(=O)(=O)c1cn[nH]c1C1CCCN1C(=O)c1cccnc1` (configuration not stated): the cytotoxicity at 10 µM is -14.6%. Consider `Cc1noc(C2(C)CCCN(C(=O)c3cnn(C)c3)C2)n1` (configuration not stated), for which the cytotoxicity at 10 µM was -17.3%.

In the case of `CN(C)c1cc(C2CCCN2Cc2ccccc2OCC(=O)O)ccn1` (configuration not stated), the cytotoxicity at 10 µM is -3.8%. Regarding `NCc1cnn(-c2ccccc2C(=O)NCCc2ccccn2)c1`, the cytotoxicity at 10 µM is -19.5%.

Consider `O=c1ccn([C@H]2CCN(Cc3ncc[nH]3)CC[C@@H]2O)c(=O)[nH]1`, for which the cytotoxicity at 10 µM was determined as 13%. Take `COCC(=O)N1CCCC(c2noc3nc(C)cc(C(F)(F)F)c23)C1` (configuration not stated): the cytotoxicity at 10 µM is -2.25%. `CN(C)C(=O)CN1CCC(c2cccc(Cc3ccc(F)cc3)n2)CC1`: the cytotoxicity at 10 µM is -22.3%. Take `O=C(c1ccccn1)N1CCCC(c2cc(C(F)F)n3ncnc3n2)C1` (configuration not stated): the cytotoxicity at 10 µM is -1.74%.

Turning to `Cn1cc(C2CCCN2C(=O)c2cnc(-c3ncccn3)s2)cn1` (configuration not stated), the cytotoxicity at 10 µM was 18.8%.

On to `CNC(=O)c1cccc(CNC2CCSc3c(Cl)cccc32)c1` (configuration not stated), for which the cytotoxicity at 10 µM came out at 12.8%.

Consider `N#CCCN(Cc1ccco1)C(=O)COC1CCCCC1`, for which the cytotoxicity at 10 µM is 6.35%. With `COCCn1c(C(=O)NCc2n[nH]c(C)n2)cc2ccccc21`, the cytotoxicity at 10 µM is -3.83%. Consider `CC(C)C1CCC(N2CCN(CCCS(C)(=O)=O)CC2)CC1` (configuration not stated), for which the cytotoxicity at 10 µM stood at 0.803%. The same measure for `O=C(CN1CCc2cncnc2C1)NC(c1ccccc1)C1CC1` (configuration not stated): -9.1%; for `Cc1cc(C2CCCN(C(=O)COc3cc(F)ccc3F)C2)n[nH]1` (configuration not stated): -1.3%. Regarding `Cn1c(C2CCCN2C(=O)CN2CCCC2=O)nc2ccccc21` (configuration not stated), the cytotoxicity at 10 µM was -3.47%. For the compound `Cc1cnc(CN2CCN(C(C)c3nc(C4CC4)no3)CC2)cn1` (configuration not stated), the cytotoxicity at 10 µM is 1.32%. Take `O=C(Cn1ccc(=O)c2ccccc21)Nc1cnccc1O`: the cytotoxicity at 10 µM was -4.08%.

Turning to `Cc1cnn(CC2CCCN2CC(=O)N(C)Cc2ccco2)c1` (configuration not stated), the cytotoxicity at 10 µM worked out at 10.8%. Regarding `CN(Cc1nc2ccccc2s1)C1CCCN(c2cccnn2)C1` (configuration not stated), the cytotoxicity at 10 µM amounted to 5.15%. Consider `CCn1cc(C(=O)Nc2ccc(C)cc2C(=O)NC)cn1`, for which the cytotoxicity at 10 µM was determined as 5.81%.

In the case of `CC(=O)c1cccc(NC(=O)N(CCO)C2CCc3ccccc32)c1` (configuration not stated), the cytotoxicity at 10 µM was -3.01%. Regarding `COCC(C)(C)NS(=O)(=O)C1CS(=O)(=O)c2ccccc21` (configuration not stated), the cytotoxicity at 10 µM was determined as 4.22%. Regarding `CC(C)(C)n1ncc2c(=O)[nH]c(NC3CC=CC3)nc21`, the cytotoxicity at 10 µM came out at 1.68%.

As to `CN(c1cccc(C#N)c1)S(=O)(=O)c1cc(C(=O)O)ccc1Cl`, the cytotoxicity at 10 µM was -5.94%.

For `NC(=O)CNC1(c2ccc(Cl)cc2)CCCC1`, the cytotoxicity at 10 µM is 13%. Consider `CC(C)OCCN1CCc2cncnc2C1`, for which the cytotoxicity at 10 µM is -7.52%. The same measure for `Cc1ccc(-n2c(C)nnc2SCC(O)COCc2ccco2)cc1` (configuration not stated): -11.6%; for `CC(C)C(CNCc1cccc2c1OCO2)N1CCOCC1` (configuration not stated): -49.1%. In the case of `COC(=O)CC(C)(C)CC(=O)N1CCC(C(F)(F)F)CC1`, the cytotoxicity at 10 µM came to 14.9%.

As for `CCc1c(C)nc2ccccc2c1N1CCC(O)CC1`, the cytotoxicity at 10 µM worked out at 0.395%.

For the compound `O=c1[nH]c(N2CCN(C3CC3)CC2)nc2c1cnn2-c1ccccc1`, the cytotoxicity at 10 µM came to 10.8%.

For `COC(=O)CCCNC(=O)COc1ccccc1C(F)(F)F`, the cytotoxicity at 10 µM was -0.969%. As for `Cc1cccc(C(=O)NC2CCN(c3cnn(C)c3)C2=O)n1` (configuration not stated), the cytotoxicity at 10 µM turned out to be 3.48%.

For `O=C(C1CCC1)N1CCc2onc(Cn3cccn3)c2C1`, the cytotoxicity at 10 µM is -1.13%. As to `CCOCC1CC2(CCN(C(=O)c3ccccc3F)CC2)CO1` (configuration not stated), the cytotoxicity at 10 µM was 2.26%. With `CC[C@H](C)Nc1ncc(-c2ccn(C3CCN(C(C)=O)CC3)n2)cn1`, the cytotoxicity at 10 µM is -9.22%. The same measure for `CC[C@@H](C)[C@@H](N)C(=O)Nc1cccc(-c2cnc(NCCO)nc2)c1`: -3.08%; for `CCNc1nc2c(s1)C(=O)CN(C(=O)NCCc1ccccc1)C2`: 3.3%; for `c1cc(CN(CCCn2ccnc2)Cc2ccoc2)ccn1`: -11.1%.

On to `O=C(NCCN1CCCC(CO)C1)c1ccc2sccc2c1` (configuration not stated), for which the cytotoxicity at 10 µM was -5.35%. On to `CCN(C)Cc1nc(-c2ccccc2NS(C)(=O)=O)oc1C`, for which the cytotoxicity at 10 µM turned out to be 3.63%. The figure for `COc1cccc2c1OCC(C(=O)NCCn1nc(C)c(Cl)c1C)C2` (configuration not stated) is -5.89%; for `O=C(O)C1(Cc2ccc(F)cc2)CCCN(Cc2ccncc2)C1` (configuration not stated) it is -0.566%. On to `CCn1nc(C)c(NC(=O)CN2CC[C@@H](F)C2)c1C`, for which the cytotoxicity at 10 µM was -1.2%. In the case of `NCC1Cc2cc(Cl)cc(-c3cncc(C(=O)N4CCCCC4)n3)c2O1` (configuration not stated), the cytotoxicity at 10 µM was -53%. As for `COc1ccc(-n2c(SC)nc(O)c(Cc3ccccc3)c2=O)cc1`, the cytotoxicity at 10 µM is -7.52%. Take `CC(=O)NCc1nnc2n1CCN(c1ncnc3c(C)csc13)CC2`: the cytotoxicity at 10 µM is 4.71%. Regarding `Cc1nc(CCNc2nc(N(C)C)nc3c2CCCC3)cc(=O)[nH]1`, the cytotoxicity at 10 µM came to 6.86%. Regarding `CN(C)C(Cn1ccnc1-c1ccccc1C(=O)O)c1ccccc1Cl` (configuration not stated), the cytotoxicity at 10 µM was -0.966%. The same measure for `O=C(O)C1(Oc2ccc(Cl)cc2)CCN(C2CCOCC2)CC1`: 3.05%; for `COc1ccccc1-c1noc(CCC(=O)NC(C)Cn2cccn2)n1` (configuration not stated): 5.67%; for `Cc1cccn2c(CNC(C)CO)cnc12` (configuration not stated): -2.78%. As to `CC(=O)Nc1ccc(C(=O)N(C)C(C)Cc2cc(C)ccn2)cn1` (configuration not stated), the cytotoxicity at 10 µM came out at 1.32%.

With `Cc1nc[nH]c1CN1CCN(C(=O)CCC(F)(F)F)[C@H]2CS(=O)(=O)C[C@H]21`, the cytotoxicity at 10 µM is -12.3%. As to `Cc1c(Br)cc2c(c1C)OCC(N(C)C)C2=O` (configuration not stated), the cytotoxicity at 10 µM was -13.1%. The same measure for `Cc1cn(Cc2ccccc2)nc1N`: -4.66%; for `O=C(Cn1ccnc1)N1C[C@@H]2CC[C@H](Oc3ccccc3)[C@@H]2C1`: -3.71%. For the compound `O=S(=O)(c1ccccc1)N1CCCCC1c1cc[nH]n1` (configuration not stated), the cytotoxicity at 10 µM amounted to 7.65%.

As to `COCC(=O)NC(C)Cc1cccc(Cl)c1` (configuration not stated), the cytotoxicity at 10 µM is -8.72%. As for `CN1CCCC1CNC(=O)CCCOc1ccc(Cl)cc1` (configuration not stated), the cytotoxicity at 10 µM was -9.33%. As to `Cn1cnnc1C1CCCN(C(=O)CCc2ccc3c(c2)OCO3)C1` (configuration not stated), the cytotoxicity at 10 µM turned out to be 0.415%.

Turning to `COc1ccc(-c2nc(CN3CCCC3Cn3cccn3)no2)cc1` (configuration not stated), the cytotoxicity at 10 µM is -1.89%. The same measure for `COc1cc(CCC(=O)NC2CC2)ccc1OCC(F)(F)F`: -8.35%; for `CCN(CC1CCOC1)C(=O)c1ccccc1NS(=O)(=O)CC` (configuration not stated): -7.4%. Turning to `CC(=O)N1CCCN(C(=O)c2cnc3n[nH]c(C)c3c2)CC1`, the cytotoxicity at 10 µM is -5.85%.

For the compound `Cc1ccc(NC2CCN(C(=O)CCc3ccco3)CC2)nn1`, the cytotoxicity at 10 µM was -2.97%. The same measure for `Cn1ccnc1CN1CCN(Cc2noc(-c3ccccc3)n2)CC1`: 1.08%; for `Cc1ccccc1CC(=O)N1CCN(C2CCOC2=O)CC1` (configuration not stated): -8.38%; for `CCc1nccn1C1CCCN(C(=O)c2cnn3ccc(C)nc23)C1` (configuration not stated): -9.68%. As for `Cc1cnn(CC2CCCN2C(=O)c2cc3c(F)cccc3[nH]2)c1` (configuration not stated), the cytotoxicity at 10 µM is -12.7%. As for `Cc1ccc(-c2cc(CN3CCOC(Cn4cncn4)C3)on2)cc1` (configuration not stated), the cytotoxicity at 10 µM was -8.65%. Consider `Cc1ccc(CN(CCCn2ccnc2)Cc2cnn(C)c2)s1`, for which the cytotoxicity at 10 µM was -18%. `c1cncc(OC[C@]23COC[C@H]2CN(C2CCOCC2)C3)c1`: the cytotoxicity at 10 µM turned out to be 8.61%.

In the case of `COCCN1CCO[C@@H]2CN(Cc3sccc3C)C[C@@H]2C1`, the cytotoxicity at 10 µM is -1.34%.

Regarding `Cc1ccc(N2Cc3cnn(C)c3C(COCC3CC3)C2)nn1` (configuration not stated), the cytotoxicity at 10 µM stood at 3.28%.

On to `O=C(N1CCOCC1)[C@@]12CCO[C@@H]1CCN(CC1CCCCC1)C2`, for which the cytotoxicity at 10 µM turned out to be 3.59%.

With `O=C1CO[C@@H]2CN(Cc3cccs3)C[C@H]2N1CC1CC1`, the cytotoxicity at 10 µM was -2.32%. For `Cc1cncc(C(=O)N2C[C@H]3CCC[C@@]3(COc3ccccn3)C2)c1`, the cytotoxicity at 10 µM was 1.08%. The figure for `O=C(NC[C@H]1OC[C@@H](NC2CCNCC2)[C@@H]1O)C1CCCC1` is -10.5%. With `c1ccc(OCc2noc3c2CN(c2ncccn2)CC3)nc1`, the cytotoxicity at 10 µM is -3.25%. With `O=C(NCc1ccccc1)C1=NOC2(CCNC2)C1` (configuration not stated), the cytotoxicity at 10 µM stood at 0.213%. For the compound `Cc1ccc(C(=O)N2C[C@@H]3CC[C@H]2CN(S(=O)(=O)N(C)C)C3)c(O)c1`, the cytotoxicity at 10 µM was 3.41%.
